Data on 27 molecules can be found in ChEMBL document CHEMBL4382227, “Optimization and preclinical evaluation of novel histamine H3receptor ligands: Acetyl and propionyl phenoxyalkyl piperazine derivatives” (Bioorg Med Chem, 2018).

Data set [1] concerns HepG2. Briefly: Cytotoxicity against human HepG2 cells assessed as decrease in cell viability at 1 uM by MTS assay relative to control. Format: cell-based. As to conditions: hepg2, 1 µM. The method, boiled down:
(§1)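 HepG2 hepatoma cells; viability read by MTS at 490 nm against untreated negative control. Doxorubicin and CCCP served as reference toxins. One-way ANOVA with Bonferroni.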

The target of a further data set is Histamine H3 receptor (Homo sapiens, UniProt Q9Y5N1). As to the kind of experiment: Displacement of [3H]N-alpha-methylhistamine from full length recombinant human H3R expressed in HEK293 cell membranes after 90 mins by beta scintillation counting method. A digest of the protocol: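 Frozen crude membranes from HEK-293 cells stably expressing full-length human H3R were incubated 90 min at RT with shaking, with [3H]Nα-methylhistamine (2 nM; KD 3.08 nM) and 5–11 concentrations of test compound between 0.01 nM and 10 μM. Nonspecific binding was defined with pitolisant 10 μM. Samples were filtered on PEI-treated GF/B filters and washed with ice-cold water. Ki was derived from IC50 by Cheng-Prusoff; ≥3 experiments, each in at least duplicate.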
Sequence of Histamine H3 receptor (Q9Y5N1 whole entry): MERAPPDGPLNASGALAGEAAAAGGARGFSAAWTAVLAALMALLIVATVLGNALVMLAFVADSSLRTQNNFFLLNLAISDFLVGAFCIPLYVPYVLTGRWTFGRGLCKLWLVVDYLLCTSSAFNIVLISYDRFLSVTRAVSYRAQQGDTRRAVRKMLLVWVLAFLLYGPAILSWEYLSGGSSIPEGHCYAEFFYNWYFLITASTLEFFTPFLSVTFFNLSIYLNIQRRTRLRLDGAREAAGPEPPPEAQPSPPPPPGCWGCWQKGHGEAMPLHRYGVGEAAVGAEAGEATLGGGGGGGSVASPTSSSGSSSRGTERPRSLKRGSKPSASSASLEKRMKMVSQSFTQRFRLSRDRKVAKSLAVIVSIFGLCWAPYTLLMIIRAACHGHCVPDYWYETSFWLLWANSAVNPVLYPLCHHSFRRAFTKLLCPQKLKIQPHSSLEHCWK
On the technique in general: In a radioligand displacement assay an active substance lowers the binding of a labelled ligand.

Data set [2] in a line: Toxicity in CD-1 mouse assessed as effect on spontaneous activity by measuring decrease in locomotor activity at 5 mg/kg, ip measured at 30 mins post dose for 20 mins. Format: organism-based. The settings on record: in vivo. A digest of the protocol: (§2)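 Male CD-1 mice (20–22 g) were placed in the activity cage immediately after i.p. dosing. Distance travelled was recorded from 30 min post-dose over 20 min. Groups had 6–8 animals.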

A short description of data set [3]: Toxicity in CD-1 mouse assessed as effect on spontaneous activity by measuring decrease in locomotor activity at 3 mg/kg, ip measured at 30 mins post dose for 20 mins. Format: organism-based. As to conditions: in vivo. The method, boiled down:
as §2

Data set [4] has as its system Rattus norvegicus. Briefly: Protection against development of overweight in Wistar rat fed with palatable feed assessed as decrease in weight gain at 3 mg/kg, ip once daily for 14 days. Format: functional, organism-based. A digest of the protocol:
(§3)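 Male Wistar rats (initial 160–180 g), housed in pairs, given palatable diet (peanuts, condensed milk, milk chocolate with hazelnuts, Greek cheese) and dosed i.p. once daily in the morning for 14 days in 1% Tween 80; controls were vehicle on palatable or standard diet. Food intake was recorded three times per week and body weight daily before dosing. Results are mean ± SEM, n = 6; two-way ANOVA with Bonferroni.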

For data set [5], the system named is HepG2. Briefly: Induction of phospholipidosis in human HepG2 cells assessed as increase in number of cellular lysosomes at 50 uM after 72 hrs by LYSO-ID Red and Hoechst 33342 staining based fluorescence microscopic method. As to conditions: hepg2, 72 h. The class given is cell-based.
In data set [6] the test system is HepG2. Briefly: Cytotoxicity against human HepG2 cells assessed as decrease in cell viability at 10 uM by MTS assay relative to control. Format: cell-based. The settings on record: hepg2, 10 µM. A digest of the protocol:
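HepG2 human hepatoma cells (ATCC HB-8065) were exposed to the test compound at concentrations that included 10 and 100 μM. Viability was read by the MTS assay at 490 nm absorbance and expressed relative to an untreated negative control. Doxorubicin and CCCP served as reference toxins. Significance was tested by one-way ANOVA with Bonferroni's comparison test.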
For orientation: Tetrazolium dyes change colour on reduction, which living cells bring about.

Data set [7] deals with Rattus norvegicus. As to the kind of experiment: Protection against development of overweight in Wistar rat fed with palatable feed assessed as decrease in peritoneal fat at 3 mg/kg, ip once daily for 14 days measured on day 15. Format: functional, organism-based.
Data set [8] deals with Rattus norvegicus. Briefly: Protection against development of overweight in Wistar rat fed with palatable feed assessed as weight gain at 3 mg/kg, ip once daily for 14 days measured on day 9 during compound dosing relative to control. Format: functional. The method, boiled down:
as §3

For data set [9], the system named is Rattus norvegicus. As to the kind of experiment: Protection against development of overweight in Wistar rat fed with palatable feed assessed as weight gain at 3 mg/kg, ip once daily for 14 days measured on day 14 during compound dosing relative to control. The class given is functional. The method, boiled down: as §3
Data set [10] has as its system Rattus norvegicus. Briefly: Protection against development of overweight in Wistar rat fed with preferantial feed assessed as decrease in weight gain at 3 mg/kg, ip once daily for 14 days measured daily during compound dosing. The class given is functional, organism-based. The method, boiled down: as §3
The subject of data set [11] is Rattus norvegicus. As to the kind of experiment: Protection against development of overweight in Wistar rat fed with palatable feed assessed as decrease in weight gain at 1 mg/kg, ip once daily for 14 days measured daily during compound dosing. Format: functional, organism-based. A digest of the protocol:
as §3

Data set [12] deals with Rattus norvegicus. As to the kind of experiment: Anorectic activity in Wistar rat fed with palatable diet assessed as reduction in amount of calories consumed at 3 mg/kg, ip once daily for 14 days. Format: functional, organism-based. A digest of the protocol: as §3
Data set [13] deals with Rattus norvegicus. Briefly: Protection against hyperglycemia in Wistar rat fed with palatable feed assessed as decrease in plasma glucose level at 3 mg/kg, ip once daily for 14 days by spectrophotometric method. Format: functional, organism-based. The method, boiled down:
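On day 15, plasma was taken from the left carotid artery 20 min after i.p. heparin (1000 j/rat) and thiopental (70 mg/kg b.w.), and peritoneal fat was weighed. Glucose was measured by an enzymatic colorimetric test read at 500 nm. Rats had been on palatable diet with daily i.p. dosing in 1% Tween 80 for 14 days.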

The nature of data set [14]: Toxicity in Wistar rat fed with palatable diet assessed as effect on spontaneous activity by measuring induction of sedation at 3 mg/kg, ip for 13 days measured on day 1 and 13 at 24 hrs post dose. Format: organism-based. As to conditions: in vivo. The method, boiled down:
(§4)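 Wistar rats on palatable diet, housed in pairs in home cages, received daily i.p. dosing. Spontaneous activity was recorded by an RFID system for 24 h after dosing on days 1 and 13. Results are mean ± SEM, n = 6; multiple t-test.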

Data set [15] is described as follows: Toxicity in Wistar rat fed with palatable diet assessed as effect on spontaneous activity by measuring induction of hyperlocomotion at 3 mg/kg, ip for 13 days measured on day 1 and 13 at 24 hrs post dose. Format: organism-based. The settings on record: in vivo. A digest of the protocol:
as §4

The nature of data set [16]: Metabolic stability in human liver microsomes assessed as parent compound remaining after 120 mins by UPLC analysis. Format: ADME, Microsome. As to conditions: read-out: Stability. A general note: Liver microsomes are vesicles of endoplasmic reticulum, rich in cytochrome P450 enzymes.
The test system of data set [17] is HepG2. Briefly: Cytotoxicity against human HepG2 cells assessed as decrease in cell viability at 10 to 100 uM by MTS assay relative to control. The class given is cell-based. As to conditions: hepg2, 100 µM. The method, boiled down: as §1

Calls of active or inactive are those of the source. No cut-off for these calls is given here.

Regarding `COc1cccc2c1C(=O)c1c(O)c3c(c(O)c1C2=O)C[C@@](O)(C(=O)CO)C[C@@H]3O[C@H]1C[C@H](N)[C@H](O)[C@H](C)O1` [DOXORUBICIN], the Activity in the data set on HepG2 [1] is reported as more than 50%.
Broadly, the Ki is a measure of affinity in units of concentration, obtained from inhibition or displacement. Take `CC(=O)c1ccc(OCCCCN2CCN(c3ccncc3)CC2)cc1`: at Histamine H3 receptor, the Ki amounted to 115 nM.
Take `CC(=O)c1ccc(OCCCCN2CCN(C(=O)C3CCCO3)CC2)cc1` (centres undefined): the Ki at Histamine H3 receptor is more than 10000 nM.
On the same count and under the same terms, next, `CCC(=O)c1ccc(OCCCCN2CCN(c3ccccn3)CC2)cc1`: 1440 nM; `CC(=O)c1ccc(OCCCN2CCN(c3cnccn3)CC2)cc1`: 2320 nM.
As for `CCC(=O)c1ccc(OCCCN2CCN(c3ccncc3)CC2)cc1`, on Histamine H3 receptor, the Ki amounted to 5.2 nM. For the same molecule, the values for the Activity result in [2] and in data set [3] were “Toxic” and “Non-Toxic”, respectively. For the same molecule, the result in the data set with Rattus norvegicus [4] was inactive.
Regarding `CC(=O)c1ccc(OCCCCN2CCN(c3ncccn3)CC2)cc1`, the inhibition constant (Ki) on Histamine H3 receptor is 1630 nM.
On the same count and under the same terms, next, `CCC(=O)c1ccc(OCCCN2CCN(c3cnccn3)CC2)cc1`: 3390 nM.
On the same count and under the same terms, in the case of `CCC(=O)c1ccc(OCCCN2CCN(c3cccnc3)CC2)cc1` it was 192 nM.
As to `CCC(=O)c1ccc(OCCCN2CCN(C(=O)C3CCCO3)CC2)cc1` (centres undefined), the inhibitory constant (Ki) on Histamine H3 receptor turned out to be 1390 nM.
For `CCC(=O)c1ccc(OCCCN2CCN(c3ncccn3)CC2)cc1`, the inhibitory constant (Ki) on Histamine H3 receptor was determined as 1720 nM.
Same read-out and setting: next, `CC(=O)c1ccc(OCCCN2CCN(C(=O)C3CCCO3)CC2)cc1` (centres undefined): 4890 nM; `CCC(=O)c1ccc(OCCCCN2CCN(c3ccncc3)CC2)cc1`: 15.4 nM.
With `CC(=O)N1CCN(c2ccc(OCC3COC(Cn4ccnc4)(c4ccc(Cl)cc4Cl)O3)cc2)CC1` (centres undefined) [KETOCONAZOLE], the Activity result in the data set with HepG2 [5] is “Toxic”.
Take `CC(=O)c1ccc(OCCCCN2CCN(c3cnccn3)CC2)cc1`: the inhibitory constant (Ki) at Histamine H3 receptor is 1230 nM.
For the molecule `CC(=O)c1ccc(OCCCCN2CCN(c3cccnc3)CC2)cc1`, the inhibition constant Ki at Histamine H3 receptor worked out at 908 nM.
The same measure, in the same setting: in the case of `CCC(=O)c1ccc(OCCCCN2CCN(c3cnccn3)CC2)cc1` it was 4040 nM.
Turning to `CCC(=O)c1ccc(OCCCCN2CCN(C(=O)C3CCCO3)CC2)cc1` (centres undefined), the inhibitory constant (Ki) at Histamine H3 receptor is more than 10000 nM.
As for `N#CC(C#N)=NNc1cccc(Cl)c1` [CARBONYL CYANIDE M-CHLOROPHENYLHYDRAZONE], in the data set with HepG2 [6], the Activity is given as more than 50%.
In the case of `CC(=O)c1ccc(OCCCN2CCN(c3ccccn3)CC2)cc1`, the inhibition constant (Ki) on Histamine H3 receptor amounted to 315 nM.
As to `CC(=O)c1ccc(OCCCN2CCN(c3cccnc3)CC2)cc1`, the inhibitory constant (Ki) on Histamine H3 receptor is 499 nM.
In the case of `CC(=O)c1ccc(OCCCN2CCN(c3ncccn3)CC2)cc1`, the inhibition constant (Ki) on Histamine H3 receptor is 2450 nM.
Still for that read-out and setting: in the case of `CC(=O)c1ccc(OCCCCN2CCN(c3ccccn3)CC2)cc1` it was 3700 nM; in that of `CCC(=O)c1ccc(OCCCCN2CCN(c3cccnc3)CC2)cc1`, 1390 nM; in that of `CCC(=O)c1ccc(OCCCN2CCN(c3ccccn3)CC2)cc1`, 377 nM.
Still for that read-out and setting: in the case of `CCC(=O)c1ccc(OCCCCN2CCN(c3ncccn3)CC2)cc1` it was 3630 nM.
As for `CC(=O)c1ccc(OCCCN2CCN(c3ccncc3)CC2)cc1`, the outcome with Rattus norvegicus [7], in the data set on Rattus norvegicus [10], in the data set with Rattus norvegicus [12] and in the data set on Rattus norvegicus [13] was Active. Moreover, the inhibition constant Ki on Histamine H3 receptor came to 10.2 nM. Besides, the Activity result is “Toxic” in data set [2]; “Non-Toxic” in data set [3]; 8.64% in the data set on Rattus norvegicus [8]; 7.89% with Rattus norvegicus [9]; “Non-Toxic” in data set [14]; “Non-Toxic” in data set [15]. For the same molecule, the Activity was 10% in the data set with HepG2 [17] and “Non-Toxic” with HepG2 [5]. Besides, the result in the data set on Rattus norvegicus [11] was inactive. In data set [16], the remaining at 2 h amounted to 91.3%.
